# From ChEMBL document CHEMBL4049423, “Discovery of Novel 1,4-Diacylpiperazines as Selective and Cell-Active eIF4A3 Inhibitors” (J Med Chem, 2017)
# Active and inactive are the calls of the source. The calls are words filed in the database; no cut-off is given here.
# Molecular target: T1, Eukaryotic initiation factor 4A-III (Homo sapiens, UniProt P38919)
# Assay: Inhibition of eIF4A3 (unknown origin) expressed in HEK293T cells assessed as NMD suppression at 3 uM after 6 hrs by luciferase reporter gene assay relative to control
# Format: cell-based
# Outline: (§1)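 HEK293T cells were co-transfected (Lipofectamine LTX) with the pGL4.12 SV40-Luc2CP-BGG NMD reporter and a pRL-TK renilla control. After 24 h of transfection, cells were treated with compound for 6 h. Firefly/renilla luciferase ratio was measured by dual-luciferase assay and normalized to DMSO-treated cells, n = 2.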
# T1 sequence (P38919 whole entry): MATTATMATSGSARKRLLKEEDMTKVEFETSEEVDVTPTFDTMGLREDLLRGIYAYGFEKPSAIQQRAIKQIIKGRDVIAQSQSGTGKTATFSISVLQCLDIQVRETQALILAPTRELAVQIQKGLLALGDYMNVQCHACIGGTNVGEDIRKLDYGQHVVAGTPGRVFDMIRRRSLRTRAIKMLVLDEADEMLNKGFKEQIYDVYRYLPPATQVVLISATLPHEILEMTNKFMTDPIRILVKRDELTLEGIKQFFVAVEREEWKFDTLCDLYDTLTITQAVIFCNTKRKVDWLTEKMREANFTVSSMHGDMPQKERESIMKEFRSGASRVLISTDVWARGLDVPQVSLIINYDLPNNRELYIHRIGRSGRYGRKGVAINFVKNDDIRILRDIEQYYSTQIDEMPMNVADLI
row,NMD suppression activity (qualitative),SMILES
1,Active,O=C(c1cnn2cc(Br)ccc12)N1CCN(C(=O)c2ccc(Br)cc2)C(c2ccc(Cl)cc2)C1 (configuration not stated)
2,Active,N#Cc1cccc(-c2ncc(C(=O)N3CCN(C(=O)c4ccc(Br)cc4)C(c4ccc(Cl)cc4)C3)o2)c1 (configuration not stated)
3,Active,N#Cc1ccnc(-c2ncc(C(=O)N3CCN(C(=O)c4ccc(Br)cc4)C(c4ccc(Cl)cc4)C3)o2)c1 (configuration not stated)

# Molecular target: T1, Eukaryotic initiation factor 4A-III
# Assay: Inhibition of MLN51-induced full-length human recombinant His6-tagged eIF4A3 RNA dependent ATPase activity expressed in Escherichia coli BL21(DE3) using single stranded poly(U) RNA as substrate after 30 mins by ADP-Glo luminescence assay
# Outline: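 ADP-Glo luminescence read-out with 150 nM eIF4A3 plus an equimolar amount of MLN51. Substrates were 35 μM ATP and 1.5 μg/mL poly(U), both at Km. Buffer: 20 mM Tris-HCl pH 7.5, 2.5 mM MgCl2, 100 mM KCl, 1 mM DTT, 0.01% Tween20. Enzyme was added last to start the reaction, then incubated 30 min at room temperature. No-enzyme wells were taken as 100% inhibition and the complete reaction as 0%.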
row,SMILES,IC50 [nM]
1,O=C(c1cnn2cc(Br)ccc12)N1CCN(C(=O)c2ccc(Br)cc2)C(c2ccc(Cl)cc2)C1 (configuration not stated),420
2,O=C(c1cnn2cc(Br)ccc12)N1CCN(C(=O)c2ccc(Cl)cc2)C(c2ccc(Cl)cc2)C1 (configuration not stated),720
3,O=C(c1ccc(Cl)cc1)N1CCN(Cc2cnc(-c3ccccc3)o2)CC1c1ccc(Cl)cc1 (configuration not stated),> 100000
4,N#Cc1cccc(-c2ncc(C(=O)N3CCN(C(=O)c4ccc(Cl)cc4)C(c4ccc(Cl)cc4)C3)o2)c1 (configuration not stated),600
5,O=C(c1cnc(-c2ccccc2)o1)N1CCN(C(=O)c2ccc(Cl)cc2)C(C2CCCCC2)C1 (configuration not stated),> 100000
6,O=C(c1cnc(-c2ccccc2)o1)N1CCN(C(=O)c2cccc(Cl)c2)C(c2ccc(Cl)cc2)C1 (configuration not stated),> 100000
7,O=C(c1cnc(-c2ccccc2)o1)N1CCN(Cc2ccc(Cl)cc2)C(c2ccc(Cl)cc2)C1 (configuration not stated),> 100000
8,O=C(c1cnc(-c2ccccc2)o1)N1CCN(C(=O)c2ccc(Cl)cc2)C(c2ccccc2Cl)C1 (configuration not stated),> 100000
9,N#Cc1cccc(-c2ncc(C(=O)N3CCN(C(=O)c4ccc(Br)cc4)C(c4ccc(Cl)cc4)C3)o2)c1 (configuration not stated),360
10,N#Cc1ccccc1-c1ncc(C(=O)N2CCN(C(=O)c3ccc(Cl)cc3)C(c3ccc(Cl)cc3)C2)o1 (configuration not stated),2100
11,N#Cc1ccnc(-c2ncc(C(=O)N3CCN(C(=O)c4ccc(Br)cc4)C(c4ccc(Cl)cc4)C3)o2)c1 (configuration not stated),390
12,O=C(c1cnc(-c2ccccc2)o1)N1CCN(C(=O)c2ccccc2)C(c2ccc(Cl)cc2)C1 (configuration not stated),11000
13,N#Cc1ccc2c(C(=O)N3CCN(C(=O)c4ccc(Br)cc4)C(c4ccc(Cl)cc4)C3)cnn2c1 (configuration not stated),9000
14,O=C(c1cnn2cccc(Br)c12)N1CCN(C(=O)c2ccc(Cl)cc2)C(c2ccc(Cl)cc2)C1 (configuration not stated),8900
15,O=C(c1cnn2c(Br)cccc12)N1CCN(C(=O)c2ccc(Cl)cc2)C(c2ccc(Cl)cc2)C1 (configuration not stated),1900
16,O=C(c1cnc(-c2ccccc2)o1)N1CCN(C(=O)c2ccccc2Cl)C(c2ccc(Cl)cc2)C1 (configuration not stated),> 100000
17,O=C(c1cnc(-c2ccccc2)o1)N1CCN(C(=O)c2ccc(Br)cc2)C(c2ccc(Cl)cc2)C1 (configuration not stated),660
18,O=C(c1cnn2ccc(Br)cc12)N1CCN(C(=O)c2ccc(Cl)cc2)C(c2ccc(Cl)cc2)C1 (configuration not stated),830
19,O=C1C(c2ccc(Cl)cc2)N(C(=O)c2ccc(Cl)cc2)CCN1Cc1cnc(-c2ccccc2)o1 (configuration not stated),> 100000
20,N#Cc1ccc(-c2ncc(C(=O)N3CCN(C(=O)c4ccc(Cl)cc4)C(c4ccc(Cl)cc4)C3)o2)cc1 (configuration not stated),8400
21,O=C(c1cnc(-c2ccccc2)o1)N1CCN(C(=O)c2ccc(Cl)cc2)C(c2cccc(Cl)c2)C1 (configuration not stated),> 100000

# Other lines, results leading:
row,IC50 [nM],SMILES
1,1100,O=C(c1cnn2ccccc12)N1CCN(C(=O)c2ccc(Cl)cc2)C(c2ccc(Cl)cc2)C1 (configuration not stated)
2,69000,O=C(c1coc(-c2ccccc2)n1)N1CCN(C(=O)c2ccc(Cl)cc2)C(c2ccc(Cl)cc2)C1 (configuration not stated)
3,62000,O=C(c1n[nH]c2ccccc12)N1CCN(C(=O)c2ccc(Cl)cc2)C(c2ccc(Cl)cc2)C1 (configuration not stated)
4,2400,O=C(c1cnn(-c2ccccc2)c1)N1CCN(C(=O)c2ccc(Cl)cc2)C(c2ccc(Cl)cc2)C1 (configuration not stated)
5,> 100000,O=C(c1ncc(-c2ccccc2)o1)N1CCN(C(=O)c2ccc(Cl)cc2)C(c2ccc(Cl)cc2)C1 (configuration not stated)
6,1600,Cc1c(C(=O)N2CCN(C(=O)c3ccc(Cl)cc3)C(c3ccc(Cl)cc3)C2)cnn1-c1ccccc1 (configuration not stated)
7,> 100000,O=C(c1cnc(-c2ccccc2)o1)N1CCCN(C(=O)c2ccc(Cl)cc2)C(c2ccc(Cl)cc2)C1 (configuration not stated)
8,> 100000,O=C(c1ccn(-c2ccccc2)n1)N1CCN(C(=O)c2ccc(Cl)cc2)C(c2ccc(Cl)cc2)C1 (configuration not stated)
9,2200,O=C(c1cnc(-c2ccccc2)o1)N1CCN(C(=O)c2ccc(Cl)cc2)C(c2ccc(Cl)cc2)C1 (configuration not stated)
10,2300,O=C(c1c[nH]c2ccccc12)N1CCN(C(=O)c2ccc(Cl)cc2)C(c2ccc(Cl)cc2)C1 (configuration not stated)

# Molecular target: T1, Eukaryotic initiation factor 4A-III
# Assay: Inhibition of eIF4A3 (unknown origin) expressed in HEK293T cells assessed as NMD suppression at 10 uM after 6 hrs by luciferase reporter gene assay relative to control
# Format: cell-based
# Outline: as §1
row,fold change (FC),SMILES
1,1.9,O=C(c1cnn2cc(Br)ccc12)N1CCN(C(=O)c2ccc(Br)cc2)C(c2ccc(Cl)cc2)C1 (configuration not stated)
2,1.8,N#Cc1cccc(-c2ncc(C(=O)N3CCN(C(=O)c4ccc(Br)cc4)C(c4ccc(Cl)cc4)C3)o2)c1 (configuration not stated)
3,1.8,N#Cc1ccnc(-c2ncc(C(=O)N3CCN(C(=O)c4ccc(Br)cc4)C(c4ccc(Cl)cc4)C3)o2)c1 (configuration not stated)
